Data on eight molecules can be found in ChEMBL document CHEMBL3272174, “Molecular structural effects involved in the interaction of quinolinemethanolamines with DNA. Implications for antimalarial action” (1977).

The test system of assay [1] is Plasmodium berghei. Put plainly: Antimalarial activity against Plasmodium berghei infected in mouse assessed as increase in mean survival time at 80 to 640 mg/kg measured after 60 days post infection relative to control. The format is functional, organism-based.
Assay [2] deals with Escherichia coli. Put plainly: Inhibition of Escherichia coli RNA polymerase assessed as reduction in RNA transcription at compound/DNA molar ratio of 1.
Assay [3] concerns Calf thymus DNA. The assay can be described thus: Binding affinity to calf thymus DNA assessed as melting temperature at 10^-4 M by thermal denaturation assay. The format is nucleic-acid assay. To be noted: Bos taurus. The procedure, abridged: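 Calf thymus DNA dissolved in standard buffer (3.8×10^-3 M NaH2PO4, 5×10^-4 M EDTA, pH 7.0, ionic strength 0.0095) and dialyzed against it. Thermal denaturation: DNA at 10^-4 M (nucleotide equivalents), drug at 10^-4 M. Absorbance recorded as a function of temperature in stoppered 1.0-cm quartz cuvettes, with a thermistor in the cell block.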

Assay [4] has as its system Escherichia coli. The assay can be described thus: Binding affinity to closed circular superhelical Escherichia coli ColE1 DNA by viscometric titrations.
The test system of assay [5] is Calf thymus DNA. Put plainly: Binding affinity to sonicated calf thymus DNA at 10^-3 M by spectroscopy. To be noted: Bos taurus. Format: nucleic-acid assay. The procedure, abridged: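 Difference spectra: sonicated calf thymus DNA (2.3×10^-3 M) and drug (3.5×10^-4 M) in standard pH 7.0 phosphate/EDTA buffer were loaded in separate compartments of 10-mm tandem cells to set a baseline. Equal volumes were then mixed and read against the separated solutions.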

Assay [6] concerns Calf thymus DNA. The assay can be described thus: Binding affinity to sonicated calf thymus DNA by viscometric titrations. The format is nucleic-acid assay. To be noted: Bos taurus. The gist of the method:
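Sonicated calf thymus DNA (1.0-3.0 mL) titrated with small aliquots of concentrated drug stock in a semimicro Ubbelohde dilution viscometer at 25 °C, in standard buffer. Volume change stayed at or below 3%, and DNA dilution was corrected. Reduced specific viscosity ratio plotted against drug/nucleotide molar ratio.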

Assay [7] has as its system Calf thymus DNA. The assay can be described thus: Binding affinity to calf thymus DNA assessed as melting temperature at 10^-5 M by thermal denaturation assay. To be noted: Bos taurus. Format: nucleic-acid assay. The procedure, abridged:
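Thermal melting of dialyzed calf thymus DNA (10^-4 M nucleotide) with drug at 10^-5 M, in standard phosphate/EDTA buffer at pH 7.0. Absorbance followed against temperature in 1.0-cm stoppered quartz cuvettes, with temperature monitored by a cell-block thermistor.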

Assay [8] deals with Plasmodium berghei. The assay can be described thus: Antimalarial activity against Plasmodium berghei infected in mouse assessed as increase in mean survival time at 40 mg/kg measured after 60 days post infection relative to control. The format is functional. The gist of the method: (§1)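 Tested at Walter Reed Army Institute of Research (communicated data) in mice infected with P. berghei. Five mice per test. Read-out is the increase in mean survival time (ΔMST, days) over the control group. Activity is defined as ΔMST above 6.1 days. Cure (C) is scored when at least one of the five mice survives to 60 days postinfection.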

Assay [9] relates to Plasmodium berghei. Put plainly: Antimalarial activity against Plasmodium berghei infected in mouse assessed as increase in mean survival time at 320 mg/kg measured after 60 days post infection relative to control. The format is functional. The procedure, abridged:
as §1

The subject of assay [10] is Plasmodium berghei. Put plainly: Antimalarial activity against Plasmodium berghei infected in mouse assessed as increase in mean survival time at 640 mg/kg measured after 60 days post infection relative to control. Format: functional. The procedure, abridged: as §1
Assay [11] deals with Plasmodium berghei. Put plainly: Antimalarial activity against Plasmodium berghei infected in mouse assessed as increase in mean survival time at 160 mg/kg measured after 60 days post infection relative to control. The format is functional. The gist of the method:
as §1

The subject of assay [12] is Plasmodium berghei. Put plainly: Antimalarial activity against Plasmodium berghei infected in mouse assessed as increase in mean survival time at 80 mg/kg measured after 60 days post infection relative to control. Format: functional. The procedure, abridged:
as §1

Molecules are shown by their SMILES. The source made the active and inactive calls.

`O[C@@H](c1cc(C(F)(F)F)nc2c(C(F)(F)F)cccc12)[C@H]1CCCCN1` (relative stereo): the result in [1] and in assay [5] was Active. Besides, the result in assay [2], in assay [4] and in [6] was inactive. Besides, the Tm (commonly the temperature at which the thermal transition is half complete) in assay [3] was found to be 63 °C.

For `CCN(CC)CCCC(C)Nc1c2ccc(Cl)cc2nc2ccc(OC)cc12` (configuration not stated), the Tm in [7] was found to be 88 °C. Also, the result in assay [4] and in [6] was Active.

Turning to `NC(=O)c1cc(C(O)C2CCCCN2)c2cccc(C(F)(F)F)c2n1` (configuration not stated), the “fold change (FC)” value in [8] came to 0.3; in assay [9], 0.7; in assay [10], 7.9; in assay [11] it was 0.5; in [12], 0.3. In addition, in [3], the Tm is 64.9 °C. Besides, the result in [4] was inactive. In addition, the outcome in [5] and in [6] was Active.

For the molecule `OC(c1cc(C(F)(F)F)nc2c(F)cccc12)C1CCCCN1` (configuration not stated), the “fold change (FC)” value in [9] came to 7.1; in assay [12] it was 4.1. Also, the melting temperature (Tm) in assay [3] turned out to be 61.5 °C. For the same molecule, the result in assay [4] and in assay [6] was inactive. Also, in [5], the result was Active.

In the case of `NCCCCN`, the outcome in assay [4] was inactive.

`CCN(CC)CCCC(C)Nc1ccnc2cc(Cl)ccc12` (configuration not stated): the Tm in assay [7] was 75 °C. In [4], the outcome was inactive. In addition, the result in assay [6] was Active.

As to `COc1cccc2c1C(=O)c1c(O)c3c(c(O)c1C2=O)C[C@@](O)(C(C)=O)C[C@@H]3O[C@H]1C[C@H](N)[C@H](O)[C@H](C)O1`, in [2], the result was Active.

With `C=C[C@H]1CN2CC[C@H]1C[C@H]2[C@H](O)c1ccnc2ccc(OC)cc12`, the Tm in [3] was 66.3 °C. Also, the result in [5] and in assay [6] was Active.
